High-throughput results (PubChem BioAssay)
MEKK3 PB1 HTS: raises or lowers MEK5 binding to the human MEKK3 PB1 domain. Q99759. bead-based flow cytometry, Alexa488-MEK5 binding to MEKK3; actives lie on both sides; 0 = blocked by unlabeled MEK5, 100 = vehicle. binding response (% of control), % at 10 µM. 290,000 compounds, 1.4% hits;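 active means binding response more than 3 SD above or below the average of its plate-row segment, actives on both sides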;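 further: Alexa488 bead fluorescence after subtracting the streptavidin-only scavenger bead signal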
Target sequence (Q99759 whole entry, looked up, the tested form may be a part): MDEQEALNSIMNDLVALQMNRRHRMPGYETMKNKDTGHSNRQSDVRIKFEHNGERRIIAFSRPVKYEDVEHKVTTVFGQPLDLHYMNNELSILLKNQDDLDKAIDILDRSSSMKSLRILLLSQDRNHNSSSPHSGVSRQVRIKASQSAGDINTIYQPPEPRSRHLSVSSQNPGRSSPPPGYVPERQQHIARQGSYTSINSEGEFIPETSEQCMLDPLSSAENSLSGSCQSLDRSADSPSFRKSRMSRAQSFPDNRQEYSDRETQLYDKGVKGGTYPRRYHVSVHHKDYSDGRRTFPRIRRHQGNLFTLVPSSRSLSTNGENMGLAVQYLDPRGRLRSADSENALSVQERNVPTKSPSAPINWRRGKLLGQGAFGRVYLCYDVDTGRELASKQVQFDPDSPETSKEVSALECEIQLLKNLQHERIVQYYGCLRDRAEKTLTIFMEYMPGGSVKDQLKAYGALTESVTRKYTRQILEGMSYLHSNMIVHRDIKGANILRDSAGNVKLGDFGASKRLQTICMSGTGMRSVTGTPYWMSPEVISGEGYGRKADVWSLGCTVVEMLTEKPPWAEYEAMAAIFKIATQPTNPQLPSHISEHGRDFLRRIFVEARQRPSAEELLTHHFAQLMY
MEKK2mut PB1 HTS: signal of MEK5 binding to mutant human MEKK2 PB1 domain | 290,000 compounds, 0.35% hits | percent response, % at 10 µM | bead flow cytometry, Alexa488-MEK5 binding to MEKK2 mutant | AID 1530; in the data active means percent response above about 24%, passing the limit was not always enough
ABCG2 block: inhibitors of human ABCG2 transporter, ABCB1 counter-screen; IgMXP3 cells, JC-1 efflux, flow cytometry; Q9UNQ0; inhibition, % at 6.6 µM; 190,000 compounds, 0.1% hits; AID 1325;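 active means inhibition above 80%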;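 further: 0% = DMSO and 100% = nicardipine control wells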
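System: two drug-resistant human cell lines, ABCG2 and ABCB1; controls: nicardipine high and DMSO low controls; times: 10 min exposure at 25 °C with rotation, no wash; detection: flow cytometry of retained JC-1 fluorescence; read-out basis: percent efflux inhibition, scaled nicardipine 100% to DMSO 0%; doses: one concentration, 6.6 µM final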
MEKK2 WT-MEK5: raises or lowers MEK5 binding to wildtype human MEKK2 PB1 domain; binding response (% of control), % at 10 µM; bead flow cytometry, Alexa488-MEK5 binding to MEKK2 WT; actives lie on both sides; AID 1531; 290,000 compounds, 1.1% hits; Q9Y2U5; in the data active means binding response below about 67% or above about 130%
ABCB1 inh: blocks JC-1 efflux by human ABCB1 transporter; inhibition, % at 6.6 µM; CCRF-Adr cells, flow cytometry; AID 1326; P08183; 190,000 compounds, 0.067% hits; in the data active means inhibition above about 40%;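 further: 0% = vehicle and 100% = reference inhibitor; higher value means more JC-1 retained so stronger ABCB1 efflux block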
WT yeast gro inh: growth inhibition of WT yeast, mitochondrial fusion screen; inhibition, % at 10 µM; AID 1362; mitochondrial fusion phenotypic screen, WT strain; 190,000 compounds, 2.1% hits; in the data active means inhibition above about 58%; tested in S. cerevisiae
MEKK2wt confirm: raises or lowers MEK5 binding to wildtype human MEKK2, retest | shares compounds with MEKK3 PB1 HTS | bead flow cytometry, Alexa488-MEK5 binding to MEKK2 WT; actives lie on both sides | 5,900 compounds, 2.4% hits | binding response (% of control), % at 10 µM; in the data active means binding response below about 16% or above about 210%; inactive means in between
MEKK2mut-MEK5: signal of MEK5 binding to mutant human MEKK2, retest. shares compounds with MEKK3 PB1 HTS. bead flow cytometry, Alexa488-MEK5 binding to MEKK2 mutant. percent response, % at 10 µM. 5,900 compounds, 2% hits; in the data active means percent response mostly above about 71%, no sharp cut-off; inactive means mostly below about 38%;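 further: higher means compound restores mutant binding toward wildtype level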
MEKK3-MEK5 inh: confirmation of inhibitors of MEK5 binding to human MEKK3; 5,900 compounds, 1.8% hits; shares compounds with MEKK3 PB1 HTS; bead flow cytometry, Alexa488-MEK5 binding to MEKK3; active compounds read low; binding response (% of control), % at 10 µM; AID 1894;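 active means binding response below 72% of control, or above a set upper limit, though filed actives all read lower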;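 further: 100% = DMSO only wells and 0% = binding blocked by excess unlabeled MEK5; lower values mean stronger disruption of MEK5 binding to MEKK3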
* = called active by the depositor; x = not tested or not shown; ! = a repeat was not active; [ ] = another dose, or the depositor's remark. A selection: hits, their analogues and other compounds. The true share with any hit is near 3.5%.

SMILES	MEKK3 PB1 HTS	MEKK2mut PB1 HTS	ABCG2 block	MEKK2 WT-MEK5	ABCB1 inh	WT yeast gro inh	MEKK2wt confirm	MEKK2mut-MEK5	MEKK3-MEK5 inh
CN(c1ccccc1)c1cc(=O)[nH]c(=O)[nH]1	92.0	-2.0	0.6	93.0	0.0	-15.6	x	x	x
Cc1nc(C)c(C(=O)O)c(-c2cccs2)c1C(=O)O	104.0	2.0	x	104.0	x	x	x	x	x
CC1Cc2ccccc2N1C(=O)CO/N=C/c1ccccc1OC(F)F (stereo not drawn)	10.0*[inhibitor]	0.0	1.0	98.0	0.4	1.6	101.0	0.0	102.0
O=C(OCc1nnc(-c2ccccc2)o1)c1ccccc1	106.0	1.0	5.2	100.0	0.7	7.1	x	x	x
Cc1nnc(SCc2ccccc2Cl)n(N)c1=O	103.0	4.0	1.8	102.0	1.0	3.8	x	x	x
CC(=O)Nc1ccc(S(=O)(=O)N(C)CC(=O)N/N=C/c2ccncc2)cc1	102.0	-4.0	x	99.0	x	x	x	x	x
O=C(Nc1ccnn1C1CCN(Cc2ccc(OC(F)F)cc2)CC1)C1CCCC1	104.0	12.0	x	135.0*	x	x	136.0	14.0	101.0
COc1cc(-c2nc3n(n2)C(c2ccncc2)C(C(N)=O)=C(C)N3)cc(OC)c1OC (stereo not drawn)	122.0*	5.0	0.4	114.0	0.3	-14.3	57.0	-20.0	85.0
CCCCN(C)CCNC(=O)C(=O)c1c(C)[nH]c2ccccc12	75.0*[inhibitor]	-4.0	-0.4	84.0	-0.1	-16.3	99.0	-4.0	101.0
Cc1cc(OC(C)C(=O)NCc2ccncc2)c2c(C)c(C)c(=O)oc2c1 (stereo not drawn)	98.0	-2.0	x	103.0	x	x	x	x	x
Cn1nc(-c2ccc(Cl)cc2)c2cc(C(=O)NCCN3CCOCC3)sc21	113.0	9.0	1.9	136.0*	0.7	17.9	127.0	14.0	109.0
CCOc1c(C)cc(-c2ncccc2O)cc1C	130.0*!	0.0	2.8	96.0	0.3	1.7	101.0	-7.0	99.0
Cc1ccc(S(=O)(=O)c2nc(S(=O)(=O)c3ccc(C)cc3)c(N3CCN(CCO)CC3)s2)cc1	101.0	7.0	x	103.0	x	x	x	x	x
COc1cc(NC(=O)C2CCCN(c3ncccn3)C2)cc(OC)c1 (stereo not drawn)	63.0*[inhibitor]	-1.0	1.1	86.0	0.4	-9.7	85.0	-10.0	87.0
O=C(Nc1nnc(Cc2ccccc2)s1)c1ccco1	99.0	0.0	2.4	100.0	0.4	-6.0	x	x	x
CC(C)C(=O)N1N=C(c2ccc(NS(C)(=O)=O)cc2)CC1c1cccs1 (stereo not drawn)	101.0	1.0	1.3	101.0	-0.8	-15.0	x	x	x
Cc1cc(C)n(-c2nc(NCCN(C)C)c3c4c(sc3n2)CCCC4)n1	88.0	28.0	x	147.0*	x	x	137.0	31.0	105.0
COc1cccc(NC(=O)c2ccnc(N3CCC(C(=O)NCc4cc(OC)ccc4OC)CC3)c2)c1	98.0	1.0	x	97.0	x	x	x	x	x
Cc1ccccc1C(=O)N(Cc1cccs1)C1CCS(=O)(=O)C1 (stereo not drawn)	99.0	-2.0	x	98.0	x	x	x	x	x
CC(C)OCCCN1CN(S(=O)(=O)c2ccccc2)c2nc3ccccc3nc21	6.0*[inhibitor]	-66.0	8.4	11.0*[inhibitor]	2.9	-1.1	107.0	2.0	104.0
COc1cc(/C=C(\NC(=O)c2ccccc2)C(=O)NCC(=O)O)c([N+](=O)[O-])cc1OC	132.0*	0.0	6.8	108.0	1.1	8.0	109.0	21.0	111.0
C=CSc1sc(Cl)c(N(CC)CC)c1[N+](=O)[O-]	x	x	7.5	x	3.4	9.3	x	x	x
Cc1cc(C(C)(C)C)ccc1OCC(=O)N/N=C\c1c(C)n(C)n(-c2ccccc2)c1=O	93.0	-9.0	x	90.0	x	x	x	x	x
COc1cc2c(cc1OC)C(C)N(C(=O)C1=NN(c3cccc(C)c3)C(=O)CC1)CC2 (stereo not drawn)	104.0	11.0	x	102.0	x	x	x	x	x
